Laboratory results: ChEMBL document CHEMBL2150947, “Pyrazolopyridine inhibitors of B-Raf(V600E). Part 4: rational design and kinase selectivity profile of cell potent type II inhibitors” (Bioorg Med Chem Lett, 2012)

Assays:
[1] = target: T1, Serine/threonine-protein kinase B-raf (Homo sapiens, UniProt P15056, V600E); assay: Inhibition of full length B-Raf V600E mutant
[2] = target: T1, Serine/threonine-protein kinase B-raf; assay: Inhibition of B-Raf V600E mutant in human Malme-3M cells assessed as ERK phosphorylation; assay type: cell-based
Summary of the method: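 Mechanistic cellular read-out: inhibition of basal ERK phosphorylation in Malme-3M melanoma cells; IC50 taken as the mean of at least two experiments.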

T1 sequence (P15056 2-766 V600E limits assumed): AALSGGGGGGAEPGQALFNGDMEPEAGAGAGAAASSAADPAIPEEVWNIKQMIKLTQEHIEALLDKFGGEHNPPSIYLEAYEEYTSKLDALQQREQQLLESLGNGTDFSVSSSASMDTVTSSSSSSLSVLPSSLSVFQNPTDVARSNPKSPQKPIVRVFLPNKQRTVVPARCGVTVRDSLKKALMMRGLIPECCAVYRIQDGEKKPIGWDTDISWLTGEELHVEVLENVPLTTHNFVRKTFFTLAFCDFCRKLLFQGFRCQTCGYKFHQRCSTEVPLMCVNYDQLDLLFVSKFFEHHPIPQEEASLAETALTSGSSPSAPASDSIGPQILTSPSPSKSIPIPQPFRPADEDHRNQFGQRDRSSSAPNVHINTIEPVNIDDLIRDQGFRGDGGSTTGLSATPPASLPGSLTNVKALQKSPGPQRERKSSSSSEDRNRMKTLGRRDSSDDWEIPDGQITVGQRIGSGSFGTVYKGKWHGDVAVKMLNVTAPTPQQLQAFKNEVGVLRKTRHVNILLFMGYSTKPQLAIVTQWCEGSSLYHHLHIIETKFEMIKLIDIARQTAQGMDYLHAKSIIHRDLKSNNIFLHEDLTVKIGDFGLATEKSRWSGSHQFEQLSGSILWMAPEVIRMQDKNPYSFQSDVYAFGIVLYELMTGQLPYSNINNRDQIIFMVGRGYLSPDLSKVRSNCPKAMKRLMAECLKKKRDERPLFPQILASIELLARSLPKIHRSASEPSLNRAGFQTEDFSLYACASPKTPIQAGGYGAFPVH

| SMILES | IC50 [1] | IC50 [2] |
| --- | --- | --- |
| COc1n[nH]c2ncc(NC(=O)c3cccc(NC(=O)c4cccc(C(C)(C)C#N)c4)c3F)cc12 | 5.1 nM | 1800 nM |
| COc1n[nH]c2ncc(NC(=O)c3c(F)ccc(NC(=O)c4cccc(C(C)(C)C#N)c4)c3F)cc12 |  | 180 nM |
| CC(C)(C#N)c1cccc(C(=O)Nc2ccc(F)c(C(=O)Nc3cnc4[nH]nc(C5CC5)c4c3)c2F)c1 | 3 nM | 520 nM |
| COc1n[nH]c2ncc(NC(=O)c3cccc(C(=O)Nc4ccccc4)c3)cc12 | 80 nM | > 10000 nM |
| CC(C)(C#N)c1cccc(C(=O)Nc2ccc(F)c(C(=O)Nc3cnc4[nH]ccc4c3)c2F)c1 | 6.8 nM | 440 nM |
| COc1n[nH]c2ncc(NC(=O)c3cccc(NC(=O)c4cccc(C(C)(C)C#N)c4)c3)cc12 | 0.9 nM | 140 nM |
| CC(C)(C#N)c1cccc(C(=O)Nc2ccc(F)c(C(=O)Nc3cnc4[nH]ncc4c3)c2F)c1 | 3.5 nM | 430 nM |
| COc1n[nH]c2ncc(NC(=O)c3cc(NC(=O)c4ccc(Cl)c(C(F)(F)F)c4)ccc3F)cc12 | 1.3 nM | 96 nM |
| COc1n[nH]c2ncc(NC(=O)c3cc(NC(=O)c4cccc(C(C)(C)C#N)c4)ccc3C)cc12 | 1.9 nM | 18 nM |
| COc1n[nH]c2ncc(NC(=O)c3cc(NC(=O)c4cccc(C(C)(C)C#N)c4)ccc3Cl)cc12 | 1.2 nM | 22 nM |
| COc1n[nH]c2ncc(NC(=O)c3cc(NC(=O)c4cccc(C(C)(C)C#N)c4)ccc3F)cc12 | 1 nM | 20 nM |
| COc1n[nH]c2ncc(NC(=O)c3c(F)ccc(NC(=O)c4ccccc4)c3F)cc12 | 39 nM | > 12000 nM |
| O=C(Nc1ccccc1)Nc1cccc(C(=O)Nc2cnc3[nH]ncc3c2)c1 | 0.7 nM | > 10000 nM |
| COc1n[nH]c2ncc(NC(=O)c3cc(C(=O)Nc4cccc(C(F)(F)F)c4)ccc3C)cc12 | 6.6 nM | 52 nM |
